Assay [1] deals with Tobacco mosaic virus. Nature of the assay: Antiviral activity against Tobacco mosaic virus (TMV) inoculated on fresh tobacco leaves followed by dipping into compound solution at 100 ug/mL for 20 min and measured 72 hr post compound treatment by half-leaf method. It is filed as functional. In a few lines:
(§1)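 Half-leaf method. Fresh tobacco leaves at the 5-6 growth stage were inoculated by juice-leaf rubbing with TMV at 5.88 × 10-2 μg/mL. Leaves were cut into halves along the main vein. Each half was immersed for 20 min in compound solution or in double-distilled water, then cultured at 25 °C for 72 h. Each concentration was run at least three times.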

In assay [2] the test system is Tobacco mosaic virus. Nature of the assay: Antiviral activity against Tobacco mosaic virus (TMV) inoculated on fresh tobacco leaves followed by dipping into compound solution for 20 min and measured 72 hr post compound treatment by half-leaf method. It counts as functional, organism-based. In a few lines:
as §1

For assay [3], the system named is Tobacco mosaic virus. The experiment in a line: Antiviral activity against Tobacco mosaic virus (TMV) inoculated on fresh tobacco leaves followed by dipping into compound solution at 5 ug/mL for 20 min and measured 72 hr post compound treatment by half-leaf method. It counts as functional. In a few lines:
as §1

In assay [4] the test system is Tobacco mosaic virus. Nature of the assay: Antiviral activity against Tobacco mosaic virus (TMV) inoculated on 100 ug/mL compound smeared Nicotiana tabacum leaves assessed as protective effect against viral infection measured 3 to 4 days post viral infection. It counts as functional. The essentials: (§2)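 N. tabacum L. leaves of the same age were used. Compound solution was smeared on the left half and solvent control on the right half. Leaves were inoculated with TMV 12 h later.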

Assay [5] deals with Tobacco mosaic virus. Nature of the assay: Antiviral activity against Tobacco mosaic virus (TMV) inoculated on whole Nicotiana tabacum leaves followed by smearing with 100 ug/mL compound solution on left side of leaves assessed as viral infection curative effect measured 3 to 4 days post viral infection. It counts as functional. In a few lines: (§3)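 Whole growing N. tabacum L. leaves of the same age were dip-inoculated with TMV at 6.0 × 10-3 mg/mL.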

The test system of assay [6] is Tobacco mosaic virus. Nature of the assay: Antiviral activity against Tobacco mosaic virus (TMV) pre-treated with 100 ug/mL compound for 30 min followed by inoculation on left side of Nicotiana tabacum leaves assessed as virus inactivation effect measured 3 to 4 days post viral infection. It is filed as functional. The essentials: (§4)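 TMV was mixed with an equal volume of compound solution for 30 min, then inoculated on the left half of N. tabacum L. leaves. A solvent-plus-virus mixture was inoculated on the right half as control. Local lesions were counted 3-4 days after inoculation. Each compound was run in three replicates.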

The test system of assay [7] is Tobacco mosaic virus. Nature of the assay: Antiviral activity against Tobacco mosaic virus (TMV) inoculated on fresh tobacco leaves followed by dipping into compound solution at 50 ug/mL for 20 min and measured 72 hr post compound treatment by half-leaf method. It counts as functional. The essentials: as §1
The subject of assay [8] is Tobacco mosaic virus. The experiment in a line: Antiviral activity against Tobacco mosaic virus (TMV) inoculated on fresh tobacco leaves followed by dipping into compound solution at 25 ug/mL for 20 min and measured 72 hr post compound treatment by half-leaf method. It counts as functional. The essentials:
as §1

Assay [9] has as its system Tobacco mosaic virus. Nature of the assay: Antiviral activity against Tobacco mosaic virus (TMV) inoculated on fresh tobacco leaves followed by dipping into compound solution at 40 ug/mL for 20 min and measured 72 hr post compound treatment by half-leaf method. It is filed as functional. To be noted: for inhibition at 40 µg/mL: Tobacco mosaic virus. In a few lines:
as §1

The test system of assay [10] is Tobacco mosaic virus. The experiment in a line: Antiviral activity against Tobacco mosaic virus (TMV) pre-treated with 500 ug/mL compound for 30 min followed by inoculation on left side of Nicotiana tabacum leaves assessed as virus inactivation effect measured 3 to 4 days post viral infection. It is filed as functional. The essentials: as §4
In assay [11] the test system is Tobacco mosaic virus. The experiment in a line: Antiviral activity against Tobacco mosaic virus (TMV) inoculated on whole Nicotiana tabacum leaves followed by smearing with 500 ug/mL compound solution on left side of leaves assessed as viral infection curative effect measured 3 to 4 days post viral infection. It is filed as functional. The essentials: as §3
Assay [12] deals with Tobacco mosaic virus. Nature of the assay: Antiviral activity against Tobacco mosaic virus (TMV) inoculated on 500 ug/mL compound smeared Nicotiana tabacum leaves assessed as protective effect against viral infection measured 3 to 4 days post viral infection. It is filed as functional. In a few lines:
as §2

Assay [13] has as its system Tobacco mosaic virus. Nature of the assay: Antiviral activity against Tobacco mosaic virus (TMV) inoculated on fresh tobacco leaves followed by dipping into compound solution at 500 ug/mL for 20 min and measured 72 hr post compound treatment by half-leaf method. It is filed as functional. The essentials:
as §1

In assay [14] the test system is Tobacco mosaic virus. The experiment in a line: Antiviral activity against Tobacco mosaic virus (TMV) inoculated on fresh tobacco leaves followed by dipping into compound solution at 250 ug/mL for 20 min and measured 72 hr post compound treatment by half-leaf method. It is filed as functional. The essentials: as §1
The subject of assay [15] is Tobacco mosaic virus. The experiment in a line: Antiviral activity against Tobacco mosaic virus (TMV) inoculated on fresh tobacco leaves followed by dipping into compound solution at 125 ug/mL for 20 min and measured 72 hr post compound treatment by half-leaf method. It counts as functional. The essentials: as §1

In brackets after ≈: the same amount, converted by molar mass. Structures can show the parent of a compound that is named as a salt.

As for `CC1(C)C2CC[C@]1(S(=O)(=O)O)C(=O)C2.COc1cc2c3c(c4cc(OC)c(OC)cc4c2cc1OC)CN1CCCC1C3` (stereo unspecified), the inhibition (in general, the drop in the measured response relative to a control, in per cent) at 100 µg/mL with Tobacco mosaic virus [1] is 73.9%. Also, in the assay on Tobacco mosaic virus [2], the midpoint of the response, the EC50, lay at 23.6 µg/mL. Further, the inhibition at 5 µg/mL in the assay with Tobacco mosaic virus [3] was determined as 32.3%. Besides, the Activity came to 47.7% in the assay on Tobacco mosaic virus [4], 65.5% in the assay on Tobacco mosaic virus [5] and 55.6% with Tobacco mosaic virus [6]. The molecule also had an inhibition at 50 µg/mL in the assay on Tobacco mosaic virus [7] of 60.6%. In the assay on Tobacco mosaic virus [8], this molecule registered an inhibition at 25 µg/mL of 42.4%.
The molecule `COc1cc(/C=C/C(=O)O)ccc1O.COc1cc2c3c(c4cc(OC)c(OC)cc4c2cc1OC)CN1CCCC1C3` (stereo unspecified) had an inhibition at 100 µg/mL in the assay on Tobacco mosaic virus [1] of 72.2%. Moreover, the EC50 – broadly, the midpoint of the concentration-response curve – in the assay on Tobacco mosaic virus [2] came out at 40.3 µg/mL. In addition, at 5 µg/mL the inhibition in the assay with Tobacco mosaic virus [3] was 15.7%. Also, the results for the Activity with Tobacco mosaic virus [4], in the assay with Tobacco mosaic virus [5] and with Tobacco mosaic virus [6] were 45.5%, 13.8% and 51.1%, respectively. In addition, the inhibition at 50 µg/mL with Tobacco mosaic virus [7] stood at 68.5%. The same molecule gave an inhibition at 25 µg/mL in the assay on Tobacco mosaic virus [8] of 18.5%.
Regarding `COc1cc2c3c(c4cc(OC)c(OC)cc4c2cc1OC)CN1CCCC1C3.O=C(O)CC(O)(CC(=O)O)C(=O)O` (stereo unspecified), the “inhibition (INH)” value in the assay with Tobacco mosaic virus [9] is listed as 65.2%.
As to `COc1cc2c3c(c4cc(OC)c(OC)cc4c2cc1OC)CN1CCCC1C3.O=C(O)c1cc(S(=O)(=O)O)ccc1O` (stereo unspecified), testing at 100 µg/mL in the assay on Tobacco mosaic virus [1] gave an inhibition of 92.8%. This molecule also had an EC50 in the assay with Tobacco mosaic virus [2] of 21.3 µg/mL. This molecule came in with an inhibition at 5 µg/mL in the assay with Tobacco mosaic virus [3] of 15.6%. Moreover, the Activity in the assay with Tobacco mosaic virus [4] was determined as 38.6%; with Tobacco mosaic virus [5] it was 62.1%; in the assay on Tobacco mosaic virus [6], 42.2%. This molecule registered an inhibition at 50 µg/mL in the assay with Tobacco mosaic virus [7] of 79.9%. The same molecule returned an inhibition at 25 µg/mL in the assay with Tobacco mosaic virus [8] of 35.7%.
In the assay on Tobacco mosaic virus [1], `COc1ccc2c3c(c4cc(OC)c(OC)cc4c2c1)CC1CCCN1C3` (racemic) [(+/-)-ANTOFINE] registered an inhibition at 100 µg/mL of 80.7%. Besides, the EC50 in the assay on Tobacco mosaic virus [2] is less than 25 µg/mL. Further, in the assay on Tobacco mosaic virus [3], the inhibition at 5 µg/mL worked out at 56.7%. Besides, the results for the Activity in the assay with Tobacco mosaic virus [4], with Tobacco mosaic virus [5] and in the assay with Tobacco mosaic virus [6] were 26.7%, 54.4% and 66.3%, respectively. Besides, 50 µg/mL produced 69.7% inhibition in the assay with Tobacco mosaic virus [7]. In the assay on Tobacco mosaic virus [8], this molecule came in with an inhibition at 25 µg/mL of 68.8%.
`COc1ccc2c3c(c4cc(OC)c(OC)cc4c2c1)CN1CCCC1C3` (racemic) [(+/-)-DEOXYTYLOPHORININE]: in the assay with Tobacco mosaic virus [1], at 100 µg/mL the inhibition was 75%. The same molecule displayed an EC50 in the assay with Tobacco mosaic virus [2] of less than 25 µg/mL. Further, the Activity was 60% in the assay on Tobacco mosaic virus [4], 26.1% with Tobacco mosaic virus [5] and 67.4% in the assay on Tobacco mosaic virus [6]. Besides, the inhibition at 40 µg/mL with Tobacco mosaic virus [9] is 79.2%. In the assay with Tobacco mosaic virus [7], this molecule displayed an inhibition at 50 µg/mL of 66.7%. The molecule also displayed an inhibition at 25 µg/mL in the assay with Tobacco mosaic virus [8] of 65%.
The molecule `CNCC(=O)N[C@@H](CO)C(=O)N[C@H]1[C@H](O)[C@@H](O)[C@H](n2ccc(N)nc2=O)O[C@@H]1C(N)=O` [NINGNANMYCIN] yielded a half-maximal effective concentration (EC50) with Tobacco mosaic virus [2] of 440 µg/mL (≈ 992 µM). Moreover, the Activity stood at 50.5% in the assay on Tobacco mosaic virus [10], 23% with Tobacco mosaic virus [11] and 51.3% in the assay with Tobacco mosaic virus [12]. In the assay with Tobacco mosaic virus [13], this molecule came in with an inhibition at 500 µg/mL of 59.3%. This molecule also came in with an inhibition at 250 µg/mL in the assay on Tobacco mosaic virus [14] of 42.1%. In the assay with Tobacco mosaic virus [15], this molecule registered an inhibition at 125 µg/mL of 27%. Testing at 25 µg/mL with Tobacco mosaic virus [8] gave an inhibition of 28.2%.
Turning to `COc1cc2c3c(c4cc(OC)c(OC)cc4c2cc1OC)CN1CCCC1C3` (stereo unspecified) [TYLOPHORINE 2-HYDROXYSUCCINIC ACID SALT], in the assay with Tobacco mosaic virus [9], 40 µg/mL produced 69.1% inhibition.
The molecule `COc1cc2c3c(c4cc(OC)c(OC)cc4c2cc1OC)CN1CCCC1C3.Nc1ccc(S(=O)(=O)O)cc1` (stereo unspecified) [TYLOPHORINE P-AMINOBENZENESULFONIC ACID SALT] returned an inhibition at 100 µg/mL with Tobacco mosaic virus [1] of 80.9%. In the assay on Tobacco mosaic virus [2], a half-maximal response (EC50) required 14.3 µg/mL. This molecule also showed an inhibition at 5 µg/mL in the assay with Tobacco mosaic virus [3] of 31.4%. The Activity in the assay with Tobacco mosaic virus [4] was 38.6%; in the assay on Tobacco mosaic virus [5], 34.5%; with Tobacco mosaic virus [6] it was 75.6%. This molecule also had an inhibition at 50 µg/mL in the assay with Tobacco mosaic virus [7] of 74.3%. In the assay on Tobacco mosaic virus [8], this molecule had an inhibition at 25 µg/mL of 58.8%.
Molecule `COc1cc2c3c(c4cc(OC)c(OC)cc4c2cc1OC)CN1CCCC1C3.O=C(O)c1ccc(O)cc1` (stereo unspecified) [TYLOPHORINE P-HYDROXYBENZOIC ACID SALT] registered an inhibition at 100 µg/mL with Tobacco mosaic virus [1] of 84.9%. Besides, the EC50 in the assay on Tobacco mosaic virus [2] worked out at 7.7 µg/mL. Further, the inhibition at 5 µg/mL with Tobacco mosaic virus [3] amounted to 50%. The Activity came to 54.9% with Tobacco mosaic virus [4], 42.9% in the assay on Tobacco mosaic virus [5] and 60.9% in the assay on Tobacco mosaic virus [6]. In addition, at 50 µg/mL the inhibition in the assay with Tobacco mosaic virus [7] was 70%. The molecule also had an inhibition at 25 µg/mL in the assay on Tobacco mosaic virus [8] of 54.7%.

The record behind these values is ChEMBL document CHEMBL3046613 (J Agric Food Chem, 2010).
